Results from different studies.
Compare with care: the assays were run in different laboratories.

Compound	tested on	test	test system	conditions	measurement	value
Cc1ccc2cncc(N3CCc4c(cc(Cn5ccnc5)cc4-c4cn(C)nc4C(F)(F)F)C3=O)c2c1			male CD-1 mouse, plasma	oral, 50 mg/kg	MRT(0-inf)	3.5 h
CCOP(=O)(OCC)[C@@H]1C[C@@H](n2cc(-c3ccccc3F)nn2)ON1C	human T-lymphocyte	cell growth or viability		72 h	CC50	> 250 µM
C/C=C/C[C@H](C)[C@@H](OC)[C@@H](C)[C@H](O)C[C@H]1OC(=O)C=C[C@H]1CC		metabolic stability	human, liver microsomes		half-life	< 7 min
COc1ccc2nccc(N3CCc4c(cc(Cn5ccnc5)cc4-c4cn(C)nc4C(F)(F)F)C3=O)c2c1			male CD-1 mouse, plasma	oral, 50 mg/kg	MRT(0-inf)	2.3 h
COc1ccc2c(c1)c1c(n2CO)CN2CCc3cc(OC)c(OCC(F)(F)F)cc3C2C1 (stereo not drawn)	HepG2	cell growth or viability		20 µM, 24 h	viability	74.7%
CCc1cc(OC)c2nccc(N3CCc4c(cc(Cn5ccnc5)cc4-c4cn(C)nc4C(F)(F)F)C3=O)c2c1			male CD-1 mouse, plasma	oral, 150 mg/kg	MRT(0-inf)	3.9 h
CCN(CC)C(=O)[C@@]1(c2ccccc2)C[C@H]1CN			male cynomolgus monkey, plasma	oral, 30 mg/kg	AUC(0-t)	40000 ng·h/mL
CCc1cc(C(=O)NC)c2nccc(N3CCc4c(cc(Cn5ccnc5)cc4-c4cn(C)nc4C(F)(F)F)C3=O)c2c1			male CD-1 mouse, plasma	oral, 150 mg/kg	MRT(0-inf)	2.8 h
c1ccc(-c2nc(N3CCC(c4ccccn4)C3)c3ccccc3n2)nc1 (stereo not drawn)			female BALB/c mouse, plasma	oral, 50 mg/kg	MRT(0-t)	3 h
CCCCCCn1c(-c2cccc(Cl)c2)n[nH]c1=S	HepG2	cell growth or viability, resazurin		10 µM, 24 h	viability	103%
CN(C(=O)n1cnc(-c2ccc[n+]([O-])c2)c1)C1CCCCC1			male cynomolgus monkey, plasma	oral, 0.1 mg/kg	AUC(0-t)	96 ng·h/mL
O=C(c1ccc(Oc2ccccc2)cc1Cl)c1c[nH]c2ncnc(N[C@@H]3CC[C@@H](CO)OC3)c12			cynomolgus monkey, plasma	oral, 10 mg/kg, single dose	AUC(0-t)	82700 ng·h/mL
